The values below come from ChEMBL document CHEMBL1933006, “Mechanistic analysis of muraymycin analogues: a guide to the design of MraY inhibitors” (J Med Chem, 2011).

In brackets after ≈: the same amount, converted by molar mass. Activity calls are given as the source filed them. Where only a bound is given, the exact number is not on record here.

Experiment [1] relates to Enterococcus faecalis. The experiment is described as follows: Antibacterial activity against vancomycin-resistant Enterococcus faecalis SR7914 after 20 hrs by broth microdilution method. The settings on record: SR7914, 20 h. It is filed as functional. An outline of the steps: (§1)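 NCCLS broth microdilution in cation-adjusted Mueller–Hinton broth. Serial 2-fold compound dilutions were inoculated with 5 × 10⁴ CFU per 0.1 mL and incubated at 35 °C for 20 h before scoring the MIC.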

The subject of experiment [2] is Enterococcus faecium. As to the kind of experiment: Antibacterial activity against vancomycin-resistant Enterococcus faecium SR7917 after 20 hrs by broth microdilution method. It is filed as functional. Conditions: SR7917, 20 h. The essentials: as §1
Experiment [3] concerns Staphylococcus aureus. As to the kind of experiment: Antibacterial activity against methicillin-resistant Staphylococcus aureus isolate SR3637 after 20 hrs by broth microdilution method. It is filed as functional. Conditions: isolate SR3637, 20 h. The essentials: as §1
In general terms: Broth dilution looks for growth in wells or tubes with falling amounts of substance.

The subject of experiment [4] is Staphylococcus aureus. As to the kind of experiment: Antibacterial activity against methicillin-sensitive […] Staphylococcus aureus ATCC 29213 after 20 hrs by broth microdilution method. Format: functional. The settings on record: ATCC 29213, 20 h. The essentials: as §1
The test system of experiment [5] is Enterococcus faecalis. The experiment is described as follows: Antibacterial activity against Enterococcus faecalis ATCC 29212 after 20 hrs by broth microdilution method. Format: functional. Conditions: ATCC 29212, 20 h. An outline of the steps:
as §1

For experiment [6], the system named is Enterococcus faecium. As to the kind of experiment: Antibacterial activity against Enterococcus faecium ATCC 19434 after 20 hrs by broth microdilution method. Format: functional. Conditions: ATCC 19434, 20 h. The essentials: as §1
The next experiment relates to HepG2. As to the kind of experiment: Cytotoxicity against human HepG2 cells after 48 hrs by WST-8 assay. Conditions: HepG2, 48 h. It is filed as cell-based. An outline of the steps: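 HepG2 cells in DMEM with 10% FBS were seeded at 1 × 10⁴ cells/well and treated 24 h later with varying concentrations for 48 h. WST-8 reagent was then added for 1.5 h at 37 °C, and absorbance read at 450 nm. Percentage growth inhibition was calculated against untreated cells, and IC50 was derived. Tunicamycin served as positive control.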

Experiment [7] addresses T1, Undecaprenyl-phosphate alpha-N-acetylglucosaminyl 1-phosphate transferase (Thermotoga maritima (strain ATCC 43589 / MSB8 / DSM 3109 / JCM 10099), UniProt Q9X1N5).
T1 sequence (Q9X1N5 whole entry): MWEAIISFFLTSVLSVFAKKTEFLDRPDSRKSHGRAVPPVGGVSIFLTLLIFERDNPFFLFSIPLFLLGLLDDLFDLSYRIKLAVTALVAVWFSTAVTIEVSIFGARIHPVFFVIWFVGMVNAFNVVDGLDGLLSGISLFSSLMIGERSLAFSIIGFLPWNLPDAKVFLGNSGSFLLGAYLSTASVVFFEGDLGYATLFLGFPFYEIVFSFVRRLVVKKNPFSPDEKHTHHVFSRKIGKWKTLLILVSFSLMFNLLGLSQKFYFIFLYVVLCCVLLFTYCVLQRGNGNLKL
As to the kind of experiment: Inhibition of Thermotoga maritima WecA using radiolabeled UDP-[14C]GlcNAc as substrate after 30 mins. An outline of the steps: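 Purified Thermotoga maritima WecA was assayed at pH 8 (100 mM Tris-HCl, 10 mM MgCl₂, 1.1 mM C₅₅-P, 0.16 mM UDP-[¹⁴C]GlcNAc, 92.7 mM Triton X-100), final concentrations. The reaction was started by enzyme, run 30 min at 65 °C and stopped at 100 °C for 1 min. C₅₅-PP-GlcNAc was separated by TLC and scanned. IC50 was relative to a no-inhibitor control, mean of triplicates.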

Experiment [8] deals with T2, Phospho-N-acetylmuramoyl-pentapeptide-transferase (Bacillus subtilis (strain 168), UniProt Q03521).
T2 sequence (Q03521 whole entry): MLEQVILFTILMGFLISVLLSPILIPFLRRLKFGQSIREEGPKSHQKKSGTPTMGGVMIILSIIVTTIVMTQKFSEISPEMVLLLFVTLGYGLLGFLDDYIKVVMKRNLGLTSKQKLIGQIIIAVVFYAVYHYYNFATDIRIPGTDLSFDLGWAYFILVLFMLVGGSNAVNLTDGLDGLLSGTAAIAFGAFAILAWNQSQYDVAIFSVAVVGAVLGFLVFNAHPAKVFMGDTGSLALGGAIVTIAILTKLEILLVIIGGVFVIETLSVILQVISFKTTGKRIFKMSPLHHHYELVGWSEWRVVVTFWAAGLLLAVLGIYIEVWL
The experiment is described as follows: Competitive inhibition of Bacillus subtilis MraY using UDP-MurNAc-pentapeptide as substrate after 30 mins by Lineweaver-Burk plot. An outline of the steps: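 B. subtilis MraY was assayed at pH 7.5 (100 mM Tris-HCl, 40 mM MgCl₂, 250 mM NaCl, 8.4 mM N-lauroylsarcosine), started by enzyme and run 30 min at 37 °C. Initial rates were taken at 0.25–1.5 mM UDP-MurNAc-[¹⁴C]pentapeptide, fixed 1 mM C₅₅-P, and several inhibitor levels. Lipid I was separated by TLC and scanned. Ki came from Lineweaver–Burk plots assuming a ping-pong Bi Bi mechanism.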

For experiment [9], the target named is T2, Phospho-N-acetylmuramoyl-pentapeptide-transferase. The experiment is described as follows: Noncompetitive inhibition of Bacillus subtilis MraY using […] as substrate after 30 mins by Lineweaver-Burk plot.
A further experiment concerns Bacillus subtilis. As to the kind of experiment: Antibacterial activity against Bacillus subtilis at 64 ug/ml. It is filed as functional, organism-based.

Regarding `CCCCCCOc1ccc(-c2ccc([C@H](NC(=O)[C@@H](NC(=O)N[C@H](C(=O)O)C(C)C)[C@@H]3CCNC(=N)N3)C(=O)NCCCN[C@H](C(=O)O)[C@H](O[C@@H]3O[C@H](CN)[C@@H](O)[C@H]3O)[C@H]3O[C@@H](n4ccc(=O)[nH]c4=O)[C@H](O)[C@@H]3O)cc2)cc1`, the MIC (as a rule, the smallest concentration in the dilution series that meets the test's criterion for growth inhibition) was determined as 8 µg/mL (≈ 7.19 µM) with Enterococcus faecalis [1]; 4 µg/mL (≈ 3.6 µM) in the experiment on Enterococcus faecium [2]; 8 µg/mL (≈ 7.19 µM) against Staphylococcus aureus [3]; 4 µg/mL (≈ 3.6 µM) with Staphylococcus aureus [4]; 8 µg/mL (≈ 7.19 µM) with Enterococcus faecalis [5]; 4 µg/mL (≈ 3.6 µM) against Enterococcus faecium [6]. The IC50 (commonly the point on the concentration scale where inhibition reaches its midpoint) in the experiment on HepG2 is > 100 µg/mL.
With `CCCCCCCCCCCCCCC[C@H](NC(=O)[C@@H](NC(=O)N[C@H](C(=O)O)C(C)C)[C@@H]1CCNC(=N)N1)C(=O)NCCCN[C@H](C(=O)O)[C@H](O[C@@H]1O[C@H](CN)[C@@H](O)[C@H]1O)[C@H]1O[C@@H](n2ccc(=O)[nH]c2=O)[C@H](O)[C@@H]1O`, the concentration for half-maximal inhibition (IC50) in [7] came out at 970 µM. Also, the Ki in experiment [8] and in [9] was 0.247 µM in each case. For the same compound, the MIC in the experiment with Enterococcus faecalis [1] amounted to 4 µg/mL (≈ 3.74 µM); against Enterococcus faecium [2] it was 2 µg/mL (≈ 1.87 µM); in the experiment with Staphylococcus aureus [3] it was 4 µg/mL (≈ 3.74 µM); against Staphylococcus aureus [4], 2 µg/mL (≈ 1.87 µM); in the experiment on Enterococcus faecalis [5], 4 µg/mL (≈ 3.74 µM); in the experiment on Enterococcus faecium [6], 4 µg/mL (≈ 3.74 µM).
`CC(C)C[C@H](NC(=O)[C@@H](NC(=O)N[C@H](C(=O)O)C(C)C)[C@@H]1CCN=C(N)N1)C(=O)NCCCN[C@H](C(=O)O)[C@H](O[C@@H]1O[C@H](CN)[C@@H](O)[C@H]1O)[C@H]1O[C@@H](n2ccc(=O)[nH]c2=O)[C@H](O)[C@@H]1O` [MURAMYCIN D2] showed an IC50 in experiment [7] of 1230 µM. In addition, the Ki in experiment [8] and in [9] was 0.0076 µM throughout.
As for `CCCCCCCCCCCCCCC[C@@H](NC(=O)[C@@H](NC(=O)N[C@H](C(=O)O)C(C)C)[C@@H]1CCNC(=N)N1)C(=O)NCCCN[C@H](C(=O)O)[C@H](O[C@@H]1O[C@H](CN)[C@@H](O)[C@H]1O)[C@H]1O[C@@H](n2ccc(=O)[nH]c2=O)[C@H](O)[C@@H]1O`, the IC50 in [7] was 1340 µM; in the experiment with HepG2 it was > 100 µg/mL. Moreover, the Ki in experiment [8] and in [9] was 0.698 µM each time. The MIC with Enterococcus faecalis [1] came out at 4 µg/mL (≈ 3.74 µM); in the experiment on Enterococcus faecium [2], 0.25 µg/mL (≈ 0.234 µM); against Staphylococcus aureus [3], 4 µg/mL (≈ 3.74 µM); in the experiment with Staphylococcus aureus [4], 2 µg/mL (≈ 1.87 µM); in the experiment on Enterococcus faecalis [5] it was 2 µg/mL (≈ 1.87 µM); with Enterococcus faecium [6] it was 0.5 µg/mL (≈ 0.467 µM).
In experiment [7], `CC(C)C[C@@H](NC(=O)[C@@H](NC(=O)N[C@H](C(=O)O)C(C)C)[C@@H]1CCN=C(N)N1)C(=O)NCCCN[C@H](C(=O)O)[C@H](O[C@@H]1O[C@H](CN)[C@@H](O)[C@H]1O)[C@H]1O[C@@H](n2ccc(=O)[nH]c2=O)[C@H](O)[C@@H]1O` registered an IC50 of 1560 µM. The Ki in [8] and in [9] was 0.049 µM each time.
On to `CC(C)C[C@@H](NC(=O)[C@@H](NC(=O)N[C@H](C(=O)O)C(C)C)[C@@H]1CCNC(=N)N1)C(=O)NCCCN[C@H](C(=O)O)[C@H](O[C@@H]1O[C@H](CN)[C@@H](O)[C@H]1O)[C@H]1O[C@@H](n2ccc(=O)[nH]c2=O)[C@H](O)[C@@H]1O`, for which the result in the experiment with Bacillus subtilis was inactive. The MIC against Enterococcus faecalis [1], with Enterococcus faecium [2], against Staphylococcus aureus [3], against Staphylococcus aureus [4], with Enterococcus faecalis [5] and against Enterococcus faecium [6] was > 64 µg/mL each time.
On to `CCCCOc1ccc(-c2ccc(CC[C@H](NC(=O)[C@@H](NC(=O)N[C@H](C(=O)O)C(C)C)[C@@H]3CCNC(=N)N3)C(=O)NCCCN[C@H](C(=O)O)[C@H](O[C@@H]3O[C@H](CN)[C@@H](O)[C@H]3O)[C@H]3O[C@@H](n4ccc(=O)[nH]c4=O)[C@H](O)[C@@H]3O)cc2)cc1`, for which the MIC against Enterococcus faecalis [1] is 64 µg/mL (≈ 57.5 µM); against Enterococcus faecium [2] it was 32 µg/mL (≈ 28.8 µM); in the experiment on Staphylococcus aureus [3] it was 32 µg/mL (≈ 28.8 µM); in the experiment with Staphylococcus aureus [4], 16 µg/mL (≈ 14.4 µM); with Enterococcus faecalis [5] it was 16 µg/mL (≈ 14.4 µM); with Enterococcus faecium [6], 16 µg/mL (≈ 14.4 µM). Besides, the half-maximal inhibitory concentration (IC50) with HepG2 was > 100 µg/mL.
Take `CC(C)C[C@H](NC(=O)[C@@H](NC(=O)N[C@H](C(=O)O)C(C)C)[C@@H]1CCNC(=N)N1)C(=O)NCCCN[C@H](C(=O)O)[C@H](O[C@@H]1O[C@H](CN)[C@@H](O)[C@H]1O)[C@H]1O[C@@H](n2ccc(=O)[nH]c2=O)[C@H](O)[C@@H]1O` [MURAMYCIN D2]: the outcome with Bacillus subtilis was inactive. Further, the minimal inhibitory concentration (MIC) in the experiment with Enterococcus faecalis [1], against Enterococcus faecium [2], in the experiment on Staphylococcus aureus [3], in the experiment on Staphylococcus aureus [4], with Enterococcus faecalis [5] and against Enterococcus faecium [6] was > 64 µg/mL throughout.
For the compound `CC(C)[C@H](NC(=O)N[C@H](C(=O)N[C@@H](CCCCCCCc1ccc(-c2ccccc2)cc1)C(=O)NCCCN[C@H](C(=O)O)[C@H](O[C@@H]1O[C@H](CN)[C@@H](O)[C@H]1O)[C@H]1O[C@@H](n2ccc(=O)[nH]c2=O)[C@H](O)[C@@H]1O)[C@@H]1CCNC(=N)N1)C(=O)O`, the MIC in the experiment with Enterococcus faecalis [1] came out at 16 µg/mL (≈ 14.4 µM); in the experiment on Enterococcus faecium [2], 8 µg/mL (≈ 7.21 µM); in the experiment with Staphylococcus aureus [3], 4 µg/mL (≈ 3.6 µM); against Staphylococcus aureus [4], 4 µg/mL (≈ 3.6 µM); in the experiment on Enterococcus faecalis [5], 4 µg/mL (≈ 3.6 µM); with Enterococcus faecium [6], 4 µg/mL (≈ 3.6 µM). For the same compound, in the experiment on HepG2, the IC50 is > 100 µg/mL.
